From ChEMBL document CHEMBL1156119 (J Med Chem, 2009)
pEC50: −log10 of the molar value. Activity calls are given as the source filed them. No cut-off for these calls is given here.

What was measured:
[1] = Antiprion activity against Scrapie prion protein-mediated scrapie in mouse SMB cells assessed as remaining PrP-Sc level after 5 days by Bradford assay; assay type: cell-based; details: 120 h
In short: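 Same SMB dot-blot protocol with 5-day exposure. Compounds were rescreened over a range of concentrations to fit an EC₅₀ from dose-response curves. Each determination was run in triplicate, in at least two independent experiments. PrP^Sc was measured relative to an untreated DMSO-only control.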

[2] = Antiprion activity against Scrapie prion protein-mediated scrapie in RML mouse ScN2a cells assessed as reduction of PrP-Sc level after 6 days by immunoblotting; assay type: cell-based; details: 144 h
SMB [3] = assay: Antiprion activity against Scrapie prion protein-mediated scrapie in mouse SMB cells assessed as remaining PrP-Sc level at 24 uM after 5 days by Bradford assay relative to control; assay type: cell-based
SMB [4] = assay: Antiprion activity against Scrapie prion protein-mediated scrapie in mouse SMB cells assessed as remaining PrP-Sc level at 1 uM after 5 days by Bradford assay relative to control; assay type: cell-based
In short: (§1)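 Compound DMSO stocks were diluted via HBSS into medium and applied for 5 days. Lysates of ~30-40 μg protein/well were dot-blotted, digested with proteinase K at 75 μg mL⁻¹ (1 h, 37 °C) and denatured in 1.8 M guanidine thiocyanate. Read-out was %PrP^Sc versus DMSO-only control, in triplicate.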

[5] = biological target: Major prion protein (Mus musculus) (UniProt P04925); assay: Binding affinity to mouse PrP up to 40 uM by surface plasmon resonance assay
Sequence of Major prion protein (Mus musculus) (P04925 whole entry): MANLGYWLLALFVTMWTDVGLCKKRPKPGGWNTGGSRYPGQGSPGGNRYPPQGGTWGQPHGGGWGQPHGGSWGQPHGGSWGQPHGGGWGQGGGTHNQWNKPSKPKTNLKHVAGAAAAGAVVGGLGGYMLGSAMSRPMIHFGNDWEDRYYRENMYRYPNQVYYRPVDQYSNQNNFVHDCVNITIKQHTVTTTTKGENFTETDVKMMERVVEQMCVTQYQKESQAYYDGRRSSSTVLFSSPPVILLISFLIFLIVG

[6] = biological target: Major prion protein (Homo sapiens) (UniProt P04156); assay: Binding affinity to human PrP up to 40 uM by surface plasmon resonance assay
SMB [7] = assay: Antiprion activity against Scrapie prion protein-mediated scrapie in mouse SMB cells by dot blot analysis; assay type: cell-based
In short: as §1, with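 “SMB scrapie-infected mouse cells, non-neuronal, in medium 199 with 10% newborn calf and 5% fetal calf serum, seeded at 3 × 10⁴ cells/well and attached for 24 h. Compound” for “Compound”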

SMB [8] = assay: Antiprion activity against Scrapie prion protein-mediated scrapie in mouse SMB cells assessed as remaining PrP-Sc level at 10 uM after 5 days by Bradford assay relative to control; assay type: cell-based
In short: as §1, with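 “SMB scrapie-infected mouse cells, non-neuronal, in medium 199 with 10% newborn calf and 5% fetal calf serum, seeded at 3 × 10⁴ cells/well and attached for 24 h. Compound” for “Compound”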

SMB [9] = assay: Antiprion activity against Scrapie prion protein-mediated scrapie in mouse SMB cells assessed as remaining PrP-Sc level at 20 uM after 5 days by Bradford assay relative to control; assay type: cell-based
In short: as §1, with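 “SMB scrapie-infected mouse cells, non-neuronal, in medium 199 with 10% newborn calf and 5% fetal calf serum, seeded at 3 × 10⁴ cells/well and attached for 24 h. Compound” for “Compound”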

[10] = Cytotoxicity against mouse SMB cells at 20 uM after 5 days by MTT assay; assay type: cell-based; details: 120 h
In short: (§2)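 SMB cells were seeded at 3 × 10⁴ cells/well and attached for 24 h. Compound was added from DMSO stock diluted through HBSS into the medium, and cells were exposed for 5 days. Viability was read by MTT assay following the standard reagent protocol.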

[11] = Cytotoxicity against mouse SMB cells at 10 uM after 5 days by MTT assay; assay type: cell-based; details: 120 h; in short: as §2
[12] = Antiprion activity against Scrapie prion protein-mediated scrapie in mouse ScNB cells assessed as PrP-res accumulation after 4 days by immunoblotting; assay type: cell-based; details: 96 h

In the case of `CCN(CC)CCCC(C)Nc1c2ccc(Cl)cc2nc2ccc(OC)cc12` (configuration not stated) [QUINACRINE], the pEC50 [1] was 6.38 and the pEC50 [2] was 6.52.

Compound `CN(C(=O)C(=O)c1c[nH]c2ccccc12)c1ccccc1` has an Activity (SMB [3]) of 127%.

With `O=C(Nc1cccc(F)c1)C(=O)c1c[nH]c2ccccc12` the Activity (SMB [4]) was 27.1%, the pEC50 [1] was 6.19 and the Activity [5] was “inactive”. For the same compound, the Activity [6] was “inactive”.

In the case of `O=C(Nc1cnc2ccccc2c1)C(=O)c1c[nH]c2ccccc12`, the Activity (SMB [4]) was 41.3%, the pEC50 [1] was 6.77 and the Activity [5] was “inactive”. The Activity [6] was “inactive”.

For `O=C(Nc1ccccc1)C(=O)c1c[nH]c2ccccc12`, the Activity (SMB [4]) was 19.5%, the pEC50 [1] was 6.49 and the Activity [5] was “inactive”. The Activity [6] was “inactive”.

In the case of `O=C(Nc1ccc(N2CCCCC2)cc1)C(=O)c1c[nH]c2ccccc12`, the Activity (SMB [7]) was “Dose-dependent effect”, the Activity (SMB [4]) was 6.5% and the pEC50 [1] was 7.14.

With `COc1cccc(NC(=O)C(=O)c2c[nH]c3ccccc23)c1` the Remaining PrP-Sc level (SMB [8]) was 17.5%, the pEC50 [1] was 6.64 and the Activity [5] was “inactive”. For the same compound, the Activity [6] was “inactive”.

With `O=C(Nc1ccc(F)nc1)C(=O)c1c[nH]c2ccccc12` the Activity (SMB [7]) was “Dose-dependent effect”, the Activity (SMB [4]) was 52.3% and the pEC50 [1] was 5.92.

For `CC(C)NC(=O)C(=O)c1c[nH]c2ccccc12`, the Remaining PrP-Sc level (SMB [9]) was 74.9%, the Activity [10] was “Toxic” and the Activity [11] was “Toxic”.

In the case of `O=C(Nc1ccc(O)cc1)C(=O)c1c[nH]c2ccccc12`, the Activity (SMB [4]) was 17.8%, the pEC50 [1] was 6.62 and the Activity [5] was “inactive”. The Activity [6] was “inactive”.

With `COc1cc(/C=C/C(=O)CC(=O)/C=C/c2ccc(O)c(OC)c2)ccc1O` [CURCUMIN] the pEC50 [1] was 6.02 and the pEC50 [12] was 8.00.

In the case of `O=C(Nc1ccc(N2CCOCC2)cc1)C(=O)c1c[nH]c2ccccc12`, the Activity (SMB [7]) was “Dose-dependent effect”, the Activity (SMB [4]) was 4.6% and the pEC50 [1] was 8.05.
